By Kd is commonly meant the constant that tells how readily two partners part at equilibrium.

Drawing on the RNAGym collection of RNA variant scans (doi:10.1038/nmeth.2970), this text covers Kd for 38 variants.

Sequences and labels used below:
B1: NELF-E aptamer (parent)
chain: CCCAACGACUGCCGAGCGAGAUUACGCUUGAGCGCCCCACUGAGGAUGCCCACGGGCGAUUGGGGCACGG

The variants in this data set derive from B1. The data set can be described thus: HiTS-RAP. The conditions noted are these: with NELF-E (Drosophila). The procedure, abridged: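 Aptamer DNA templates carrying a T7 promoter and ter site were sequenced on an Illumina GAIIx flowcell, then transcribed in situ by T7 RNA polymerase and halted by GST-Tus (30 minutes, 37°C). Clusters were imaged after 30-minute room-temperature equilibration with NELF-E-mOrange at 0.064 to 1000 nM in HEPES binding buffer, and only the first binding curve was used. Intensities were normalised to sequencing intensity and averaged per sequence. Kd came from weighted Hill fits, keeping fits with variance below 1,000,000.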
Regarding CCCAACGACUGCCGAGCGAGAGUACGCUUGAGCGCCCCACUGAGGAAGCCCACGGGCGAUUGGGGCACGG [U22G U47A], the equilibrium dissociation constant (Kd) came to 11.3 nM.
With CCCAACGACUGCCGAGCGAGAGUACGCUUGAGCGCCCCACUGAGGAGGCCCACGGGCGAUUGGGGCACGG [U22G U47G] the figure was 7.29 nM.
With CCCAACGACUGCCGAGCGAGAUGACGCUUGAGCGCCCCACUGAGGAUGCCCACGGGCGAUUGGGGUACGG [U23G C66U] the figure was 6 nM; with CCCAACGACUGCCGAGCGAGAUGACGCUUGAGGGCCCCACUGAGGAUGCCCACGGGCGAUUGGGGCACGG [U23G C33G], 8.04 nM; with CCCAACGACUGCCGAGCGAGAUGACGCUUGAGUGCCCCACUGAGGAUGCCCACGGGCGAUUGGGGCACGG [U23G C33U], 6.01 nM.
To CCCAACGACUGCCGAGCGAGAUGACGCUUGAGAGCCCCACUGAGGAUGCCCACGGGCGAUUGGGGCACGG [U23G C33A] belongs 5.51 nM; to CCCAACGACUGCCGAGCGAGAUGACGCUUGUGCGCCCCACUGAGGAUGCCCACGGGCGAUUGGGGCACGG [U23G A31U], 6.53 nM.
For CCCAACGACUGCCGAGCGAGAUGACGCUUGGGCGCCCCACUGAGGAUGCCCACGGGCGAUUGGGGCACGG [U23G A31G], the Kd is 6.72 nM.
To CCCAACGACUGCCGAGCGAGAUGACGCUUGAGCGCCCCACUGAGGGUGCCCACGGGCGAUUGGGGCACGG [U23G A46G] belongs 59.5 nM; to CCCAACGACUGCCGAGCGAGAUGACGCUUGAGCGCCCCACUGAGGUUGCCCACGGGCGAUUGGGGCACGG [U23G A46U], 69.3 nM; to CCCAACGACUGCCGAGCGAGAUGACGCUUGAGCGCCCCACUGAGGAUGCCCACGGGCGAUUGGGGCCCGG [U23G A67C], 4.59 nM.
To CCCAACGACUGCCGAGCGAGAUGACGCUUGAGCGCCCCACUGAGGAUGCCCACGGGCGAUUGGGGCGCGG [U23G A67G] belongs 6.23 nM.
As for CCCAACGACUGCCGAGCGAGAUGACGCUUGAGCGCCCCACUGAGGAUGCCCACGGGCGAUUGGGGCUCGG [U23G A67U], the Kd was 7.58 nM.
With CCCAACGACUGCCGAGCGAGAUCGCGCUUGAGCGCCCCACUGAGGAUGCCCACGGGCGAUUGGGGCACGG [U23C A24G] the figure was 5.24 nM; with CCCAACGACUGCCGAGCGAGAUGACGCUUGAGCGCCCCACUGAGGAUGCUCACGGGCGAUUGGGGCACGG [U23G C50U], 12.6 nM.
With CCCAACGACUGCCGAGCGAGAUGACGCUUGAGCGCCCCACUGAGGAUGCGCACGGGCGAUUGGGGCACGG [U23G C50G] the figure was 5.73 nM; with CCCAACGACUGCCGAGCGAGAUGACGCUUGAGCGCCCCACUGAGGAUGCACACGGGCGAUUGGGGCACGG [U23G C50A], 16.7 nM.
As for CCCAACGACUGCCGAGCGAGAUGGCGCUUGAGCGCCCCACUGAGGAUGCCCACGGGCGAUUGGGGCACGG [U23G A24G], the Kd amounted to 5.97 nM.
To CCCAACGACUGCCGAGCGAGAUGUCGCUUGAGCGCCCCACUGAGGAUGCCCACGGGCGAUUGGGGCACGG [U23G A24U] belongs 6.08 nM; to CCCAACGACUGCCGAGCGAGAUGACGCUUGAGCGCUCCACUGAGGAUGCCCACGGGCGAUUGGGGCACGG [U23G C36U], 8.06 nM.
To CCCAACGACUGCCGAGCGAGAUGACGCUUGAGCGCACCACUGAGGAUGCCCACGGGCGAUUGGGGCACGG [U23G C36A] belongs 8.43 nM; to CCCAACGACUGCCGAGCGAGAUGACGCUUGAGCGCGCCACUGAGGAUGCCCACGGGCGAUUGGGGCACGG [U23G C36G], 5.58 nM.
CCCAACGACUGCCGAGCGAGAUGACGCUUGAGCGCCCCACUGAGGAUGCCCACGGGUGAUUGGGGCACGG [U23G C57U]: the Kd was determined as 5.72 nM.
To CCCAACGACUGCCGAGCGAGAUGACGCUUGAGCGCCCCACUGAGGAUGCCCAGGGGCGAUUGGGGCACGG [U23G C53G] belongs 7.15 nM; to CCCAACGACUGCCGAGCGAGAUGACGCUUGAGCGCCCCACUGAGGAUGCCCAUGGGCGAUUGGGGCACGG [U23G C53U], 4.17 nM.
With CCCAACGACUGCCGAGCGAGAUGACGCUUGAGCGCCCCACUGAGGAUGCCCAAGGGCGAUUGGGGCACGG [U23G C53A] the figure was 6.72 nM; with CCCAACGACUGCCGAGCGAGAUGACGCUUGAACGCCCCACUGAGGAUGCCCACGGGCGAUUGGGGCACGG [U23G G32A], 5.52 nM.
Consider CCCAACGACUGCCGAGCGAGAUGACGCUUGAUCGCCCCACUGAGGAUGCCCACGGGCGAUUGGGGCACGG [U23G G32U], for which the Kd was 6.92 nM.
To CCCAACGACUGCCGAGCGAGAUGACGUUUGAGCGCCCCACUGAGGAUGCCCACGGGCGAUUGGGGCACGG [U23G C27U] belongs 4.59 nM; to CCCAACGACUGCCGAGCGAGAUAACGCUGGAGCGCCCCACUGAGGAUGCCCACGGGCGAUUGGGGCACGG [U23A U29G], 5.75 nM; to CCCAACGACUGCCGAGCGAGAUCACGCUGGAGCGCCCCACUGAGGAUGCCCACGGGCGAUUGGGGCACGG [U23C U29G], 4.34 nM.
On to CCCAACGACUGCCGAGCGAGAUGACGCUUGAGCGCCCCACUGAGGAUGCCGACGGGCGAUUGGGGCACGG [U23G C51G], for which the Kd turned out to be 5.33 nM.
To CCCAACGACUGCCGAGCGAGAUGACGCUUGAGCGCCCCACUGAGGAUGCCUACGGGCGAUUGGGGCACGG [U23G C51U] belongs 7.2 nM; to CCCAACGACUGCCGAGCGAGAUGACGCUUGAGCGCCCCACUGAAGAUGCCCACGGGCGAUUGGGGCACGG [U23G G44A], 68.6 nM.
To CCCAACGACUGCCGAGCGAGAUGACGCUUGAGCGCCCCACUGAUGAUGCCCACGGGCGAUUGGGGCACGG [U23G G44U] belongs 6.93 nM.
To CCCAACGACUGCCGAGCGAGAUGACGCUUGAGCGCCCCUCUGAGGAUGCCCACGGGCGAUUGGGGCACGG [U23G A39U] belongs 24.8 nM.
On to CCCAACGACUGCCGAGCGAGAUGACGCUUGAGCGCCCCGCUGAGGAUGCCCACGGGCGAUUGGGGCACGG [U23G A39G], for which the Kd is 8.65 nM.
To CCCAACGACUGCCGAGCGAGAUGACGCUUGAGCGCCCCACUGAGGAUGCCCACGGGCGGUUGGGGCACGG [U23G A59G] belongs 57.5 nM.
